Source: ChEMBL document CHEMBL1145138, “Design and synthesis of 4-azaindoles as inhibitors of p38 MAP kinase” (J Med Chem, 2003)

Legend:
[1] = CL at a dose of 10 mg/Kg administered intravenously in female hanover-wistar rat; assay type: ADME, organism-based; conditions: in vivo, iv
Outline: (§1)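 Female Wistar/Han rats weighing 180–220 g, 3 per dose regime, received a single 10 mg/kg IV bolus in 50% cyclodextran/water. Blood was drawn under CO₂:O₂ (60:40) via orbital sinus or cardiac puncture at 1, 3, 6, 8 and 24 h. Plasma was protein-precipitated with acetonitrile, diluted in 50 mM formate buffer and quantified by LC/MS.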

[2] = target: cAMP-dependent protein kinase (PKA) (Homo sapiens, UniProt P22694+P17612+P22612); assay: Inhibition of Protein kinase A (PKA); assay type: protein assay
[3] = target: Tyrosine-protein kinase Fyn (Homo sapiens, UniProt P06241); assay: Inhibition of p55 Fyn kinase
Tyrosine-protein kinase Fyn, sequence (P06241 whole entry): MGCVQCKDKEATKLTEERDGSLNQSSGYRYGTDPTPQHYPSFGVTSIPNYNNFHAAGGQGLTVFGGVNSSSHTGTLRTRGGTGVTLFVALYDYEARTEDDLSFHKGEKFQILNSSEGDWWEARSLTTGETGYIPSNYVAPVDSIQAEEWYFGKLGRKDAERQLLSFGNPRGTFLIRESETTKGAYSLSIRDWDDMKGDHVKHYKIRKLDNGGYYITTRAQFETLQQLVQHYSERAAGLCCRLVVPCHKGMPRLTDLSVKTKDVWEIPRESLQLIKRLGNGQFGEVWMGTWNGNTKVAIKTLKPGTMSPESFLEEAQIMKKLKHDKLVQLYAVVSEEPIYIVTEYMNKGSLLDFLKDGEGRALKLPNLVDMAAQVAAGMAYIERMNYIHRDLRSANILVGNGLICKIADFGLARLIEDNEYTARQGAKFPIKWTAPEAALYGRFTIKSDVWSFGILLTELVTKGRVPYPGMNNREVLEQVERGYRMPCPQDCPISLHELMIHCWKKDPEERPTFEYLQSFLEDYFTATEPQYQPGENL

[4] = T max at a dose of 10 mg/Kg administered perorally in female hanover-wistar rat; assay type: ADME, organism-based; conditions: in vivo, po
Outline: (§2)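 Female Wistar/Han rats (180–220 g, n=3 per regime) received a single 10 mg/kg oral suspension in 0.9% NaCl, 0.5% Na-CMC, 0.4% polysorbate 80 and 0.9% benzyl alcohol. Blood was taken at 1, 3, 6, 8 and 24 h by orbital sinus or cardiac puncture. Plasma drug was measured by LC/MS after acetonitrile precipitation; the comparison arm was a 10 mg/kg IV bolus.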

[5] = target: Cyclin-dependent kinase 2 (Homo sapiens, UniProt P24941); assay: Inhibition of Cyclin-dependent kinase 2
MAP kinase p38 [6] = target: T1, MAP kinase p38 (Homo sapiens, UniProt O15264+Q15759+Q16539+P53778); assay: In vitro inhibition of LPS induced p38-related TNFalpha release by THP-1 cells; assay type: functional, cell-based
Outline: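 THP-1 cells at 2.5×10⁶ cells/mL in RPMI with 15% FBS and 0.02 mM 2-mercaptoethanol were preincubated 30 min at 37 °C with compound in DMSO-containing medium (DMSO stated as 5% final). LPS was then added at 0.5 μg/mL final for a further 2 h. Supernatant TNFα was read by trapping ELISA with two anti-TNFα antibodies.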

[7] = target: Mitogen-activated protein kinase 8 (Homo sapiens, UniProt P45983); assay: Inhibition of c-Jun N-terminal kinase 1
Mitogen-activated protein kinase 8, sequence (P45983 whole entry): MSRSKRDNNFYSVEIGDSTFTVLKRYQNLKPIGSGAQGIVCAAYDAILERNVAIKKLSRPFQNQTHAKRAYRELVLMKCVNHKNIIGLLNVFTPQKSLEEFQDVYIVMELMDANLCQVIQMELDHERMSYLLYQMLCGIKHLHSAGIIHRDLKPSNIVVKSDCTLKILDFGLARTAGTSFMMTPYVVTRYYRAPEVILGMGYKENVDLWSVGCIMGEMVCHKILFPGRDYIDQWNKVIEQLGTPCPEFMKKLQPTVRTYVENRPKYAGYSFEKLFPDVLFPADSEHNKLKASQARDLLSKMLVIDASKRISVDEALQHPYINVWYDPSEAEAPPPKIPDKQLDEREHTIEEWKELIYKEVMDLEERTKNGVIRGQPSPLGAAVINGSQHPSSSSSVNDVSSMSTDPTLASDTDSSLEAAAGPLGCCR

Rattus norvegicus = species: Rattus norvegicus; assay: Effective dose against LPS stimulated TNF alpha production in rats; assay type: functional
Outline: (§3)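 Female Wistar/Han rats, 8 per group, were dosed orally at −30 min with compound in CMC vehicle (0.9% NaCl, 0.5% Na-CMC, 0.4% polysorbate 80, 0.9% benzyl alcohol) or with vehicle alone. LPS 50 μg/kg was given ip at 0 h. At 1.5 h, blood was taken by cardiocentesis after CO₂ euthanasia, and serum TNFα was measured by ELISA against vehicle controls.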

[8] = T 1/2 at a dose of 10 mg/Kg administered intravenously in female hanover-wistar rat; assay type: ADME, organism-based; conditions: in vivo, iv; outline: as §1
[9] = target: MAP kinase-activated protein kinase 2 (Homo sapiens, UniProt P49137); assay: Inhibition of MAP kinase-activated protein kinase 2
MAP kinase-activated protein kinase 2, sequence (P49137 whole entry): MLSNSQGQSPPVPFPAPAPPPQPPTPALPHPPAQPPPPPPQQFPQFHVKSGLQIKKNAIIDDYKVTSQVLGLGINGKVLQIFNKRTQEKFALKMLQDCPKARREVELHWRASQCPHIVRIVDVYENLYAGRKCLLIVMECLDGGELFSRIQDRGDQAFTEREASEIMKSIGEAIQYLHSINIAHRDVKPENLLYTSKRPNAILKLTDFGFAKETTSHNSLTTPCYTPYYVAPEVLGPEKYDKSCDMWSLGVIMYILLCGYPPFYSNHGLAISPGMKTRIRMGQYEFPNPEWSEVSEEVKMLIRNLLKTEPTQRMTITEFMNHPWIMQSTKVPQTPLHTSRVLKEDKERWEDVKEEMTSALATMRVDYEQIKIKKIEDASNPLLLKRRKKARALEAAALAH

[10] = AUC at a dose of 10 mg/Kg administered intravenously in female hanover-wistar rat; assay type: ADME, organism-based; conditions: plasma, iv; outline: as §1
[11] = target: Cyclin-dependent kinase 1 (Homo sapiens, UniProt P06493); assay: Inhibition of Cyclin-dependent kinase 1
Cyclin-dependent kinase 1, sequence (P06493 whole entry): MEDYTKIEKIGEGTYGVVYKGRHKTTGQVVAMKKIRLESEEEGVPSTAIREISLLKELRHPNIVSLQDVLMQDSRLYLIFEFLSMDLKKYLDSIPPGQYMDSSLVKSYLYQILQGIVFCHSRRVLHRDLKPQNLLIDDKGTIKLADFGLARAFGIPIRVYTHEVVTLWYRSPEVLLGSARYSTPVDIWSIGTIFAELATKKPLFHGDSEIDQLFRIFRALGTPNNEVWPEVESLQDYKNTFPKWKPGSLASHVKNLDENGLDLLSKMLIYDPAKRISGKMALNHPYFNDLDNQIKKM

[12] = C max at a dose of 10 mg/Kg administered perorally in female hanover-wistar rat; assay type: ADME, organism-based; design: dose 10 mg/Kg, route oral; conditions: in vivo, po; outline: as §2
Homo sapiens = species: Homo sapiens; assay: Caco-2 permeability was determined; activity value is 5.8*10e-5; assay type: ADME
[13] = C max at a dose of 10 mg/Kg administered intravenously in female hanover-wistar rat; assay type: ADME, organism-based; design: dose 10 mg/Kg, route intravenous; conditions: in vivo, iv; outline: as §1
[14] = target: T2, Mitogen-activated protein kinase 14 (Homo sapiens, UniProt Q16539); assay: In vitro inhibitory concentration against Mitogen-activated protein kinase p38 alpha
T2 sequence (Q16539 whole entry): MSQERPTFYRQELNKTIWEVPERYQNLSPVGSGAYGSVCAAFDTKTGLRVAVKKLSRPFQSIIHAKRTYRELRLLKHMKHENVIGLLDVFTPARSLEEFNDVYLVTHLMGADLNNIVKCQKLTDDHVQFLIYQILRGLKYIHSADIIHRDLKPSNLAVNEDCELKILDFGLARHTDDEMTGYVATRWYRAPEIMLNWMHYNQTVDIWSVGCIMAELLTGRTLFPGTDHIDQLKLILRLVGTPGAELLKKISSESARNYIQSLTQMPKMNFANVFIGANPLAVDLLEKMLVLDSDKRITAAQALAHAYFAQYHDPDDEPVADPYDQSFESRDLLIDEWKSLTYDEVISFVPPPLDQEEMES

MAP kinase p38 [15] = target: T1, MAP kinase p38; assay: Inhibition of LPS-induced p38-related IL1-beta production in human white blood cells; assay type: functional, cell-based
Outline: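 Heparinized whole blood from donors medication-free for at least 14 days. Compounds came from a 6 mM DMSO stock, six 3-fold serial dilutions in DMSO, then diluted 1/20 in RPMI and run in triplicate. Blood was preincubated with compound 30 min at 37 °C, then stimulated with E. coli 0127:B8 LPS at 0.5 μg/mL final overnight at 37 °C, 5% CO₂. Plasma IL-1β was measured by ELISA.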

[16] = target: Cyclin-dependent kinase 4 (Homo sapiens, UniProt P11802); assay: Inhibition of Cyclin-dependent kinase 4
Cyclin-dependent kinase 4, sequence (P11802 whole entry): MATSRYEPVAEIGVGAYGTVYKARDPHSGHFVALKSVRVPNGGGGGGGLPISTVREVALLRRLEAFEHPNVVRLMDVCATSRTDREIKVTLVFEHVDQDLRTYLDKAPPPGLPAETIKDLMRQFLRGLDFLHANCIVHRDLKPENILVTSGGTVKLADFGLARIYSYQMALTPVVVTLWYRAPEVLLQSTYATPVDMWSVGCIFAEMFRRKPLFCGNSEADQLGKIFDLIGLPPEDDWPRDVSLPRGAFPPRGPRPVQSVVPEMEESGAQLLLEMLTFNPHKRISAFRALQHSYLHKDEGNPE

[17] = target: T2, Mitogen-activated protein kinase 14; assay: Inhibition of Mitogen-activated protein kinase p38 alpha
Outline: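 Human recombinant active p38α (5 nM) in MOPS pH 7.4 buffer (40 mM MgCl₂, 1 mM DTT, β-glycerophosphate, EGTA, orthovanadate) was preincubated 10 min at room temperature with compound (0–10 μM, DMSO). Reaction was started with γ-[³³P]ATP (50 μM) and MBP (35 μM), run 30 min at 30 °C, then captured on phosphocellulose, acid-washed and counted. IC50 was fitted as fractional activity = 1/([I]/IC50 + 1).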

[18] = Partition coefficient (logP); assay type: physicochemical; conditions: octanol/water
[19] = target: Mitogen-activated protein kinase 14 (Rattus norvegicus) (UniProt P70618); assay: In vivo percent inhibition of LPS stimulated TNF alpha synthesis in rat at a concentration of 30 mg/kg; assay type: functional, organism-based; design: dose 30 mg/kg; outline: as §3
Mitogen-activated protein kinase 14 (Rattus norvegicus), sequence (P70618 whole entry): as the sequence (Q16539 whole entry) above, with I17V, L48H, T263A, D321E, L332F counted along it

[20] = Bioavailability at a dose of 10 mg/Kg administered perorally in female hanover-wistar rat; assay type: ADME, organism-based; conditions: in vivo, po; outline: as §2
[21] = T 1/2 at a dose of 10 mg/Kg administered perorally in female hanover-wistar rat; assay type: ADME, organism-based; conditions: in vivo, po; outline: as §2
[22] = target: Interleukin-1 receptor-associated kinase 1 (Homo sapiens, UniProt P51617); assay: Inhibition of interleukin-1 receptor-associated kinase 1
Interleukin-1 receptor-associated kinase 1, sequence (P51617 whole entry): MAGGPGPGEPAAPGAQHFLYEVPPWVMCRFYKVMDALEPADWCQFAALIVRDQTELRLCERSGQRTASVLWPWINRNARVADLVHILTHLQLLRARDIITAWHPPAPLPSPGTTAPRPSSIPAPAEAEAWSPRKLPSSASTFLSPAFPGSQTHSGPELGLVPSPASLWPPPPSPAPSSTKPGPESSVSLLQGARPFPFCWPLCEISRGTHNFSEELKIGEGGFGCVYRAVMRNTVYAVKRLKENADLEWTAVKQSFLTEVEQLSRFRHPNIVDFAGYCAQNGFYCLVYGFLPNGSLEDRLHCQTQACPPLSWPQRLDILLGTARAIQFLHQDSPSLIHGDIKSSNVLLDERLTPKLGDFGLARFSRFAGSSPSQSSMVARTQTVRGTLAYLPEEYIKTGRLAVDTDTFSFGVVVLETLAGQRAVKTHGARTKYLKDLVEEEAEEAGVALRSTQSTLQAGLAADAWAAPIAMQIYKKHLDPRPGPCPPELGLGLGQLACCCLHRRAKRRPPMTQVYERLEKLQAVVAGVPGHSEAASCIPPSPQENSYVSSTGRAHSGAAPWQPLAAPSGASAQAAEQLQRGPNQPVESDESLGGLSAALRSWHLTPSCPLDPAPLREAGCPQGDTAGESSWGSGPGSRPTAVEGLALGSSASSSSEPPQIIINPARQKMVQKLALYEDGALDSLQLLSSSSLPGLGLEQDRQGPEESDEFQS

[23] = T max at a dose of 10 mg/Kg administered intravenously in female hanover-wistar rat; assay type: ADME, organism-based; conditions: in vivo, iv; outline: as §1
[24] = AUC at a dose of 10 mg/Kg administered perorally in female hanover-wistar rat; assay type: ADME, organism-based; conditions: plasma, po; outline: as §2
[25] = target: Mitogen-activated protein kinase; ERK1/ERK2 (Homo sapiens, UniProt P27361+P28482); assay: Inhibition of Mitogen-activated protein kinase ERK; assay type: protein assay
[26] = target: Vascular endothelial growth factor receptor 2 (Homo sapiens, UniProt P35968); assay: Inhibition of Vascular endothelial growth factor receptor 2
Vascular endothelial growth factor receptor 2, sequence (P35968 whole entry): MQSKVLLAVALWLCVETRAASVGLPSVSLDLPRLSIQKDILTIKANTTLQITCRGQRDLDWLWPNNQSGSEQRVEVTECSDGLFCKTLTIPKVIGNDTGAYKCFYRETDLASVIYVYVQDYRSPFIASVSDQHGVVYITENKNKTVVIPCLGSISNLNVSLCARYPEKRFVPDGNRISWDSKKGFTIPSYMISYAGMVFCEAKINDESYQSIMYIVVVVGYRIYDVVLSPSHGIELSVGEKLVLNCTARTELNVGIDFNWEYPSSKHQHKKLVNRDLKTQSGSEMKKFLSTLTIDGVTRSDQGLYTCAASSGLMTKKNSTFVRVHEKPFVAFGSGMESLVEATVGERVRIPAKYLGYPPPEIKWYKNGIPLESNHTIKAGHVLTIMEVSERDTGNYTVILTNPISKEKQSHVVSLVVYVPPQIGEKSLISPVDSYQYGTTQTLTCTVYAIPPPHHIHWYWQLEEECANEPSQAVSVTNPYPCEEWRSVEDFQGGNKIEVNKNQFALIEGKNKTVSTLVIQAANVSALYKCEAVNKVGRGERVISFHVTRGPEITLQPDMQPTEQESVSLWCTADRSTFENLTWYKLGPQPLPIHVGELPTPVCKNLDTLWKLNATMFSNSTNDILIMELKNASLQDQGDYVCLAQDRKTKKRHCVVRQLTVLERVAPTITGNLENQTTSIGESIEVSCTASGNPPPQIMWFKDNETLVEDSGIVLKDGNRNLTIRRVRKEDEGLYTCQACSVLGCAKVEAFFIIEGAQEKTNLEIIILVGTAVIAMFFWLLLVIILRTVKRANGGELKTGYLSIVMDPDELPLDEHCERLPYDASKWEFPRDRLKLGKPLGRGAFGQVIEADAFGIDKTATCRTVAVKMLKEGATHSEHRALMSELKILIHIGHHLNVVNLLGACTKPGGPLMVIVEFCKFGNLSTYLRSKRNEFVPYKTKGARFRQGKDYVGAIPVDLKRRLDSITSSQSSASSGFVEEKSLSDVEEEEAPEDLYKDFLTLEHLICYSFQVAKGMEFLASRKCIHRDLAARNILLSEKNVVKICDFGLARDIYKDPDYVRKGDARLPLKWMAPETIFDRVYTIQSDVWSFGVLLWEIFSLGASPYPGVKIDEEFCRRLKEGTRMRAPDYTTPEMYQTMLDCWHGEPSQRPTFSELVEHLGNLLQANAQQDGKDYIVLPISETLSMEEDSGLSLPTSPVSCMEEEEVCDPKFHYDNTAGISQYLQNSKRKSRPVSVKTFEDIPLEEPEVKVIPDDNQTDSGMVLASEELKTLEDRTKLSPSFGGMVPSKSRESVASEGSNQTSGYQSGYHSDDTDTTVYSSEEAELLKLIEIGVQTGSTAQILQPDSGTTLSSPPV

Protein kinase C (PKC) = assay: Inhibition of Protein kinase C; assay type: protein assay

SMILES: C[C@H](O)CNc1cc(-c2[nH]c3cccnc3c2-c2ccc(F)cc2)ccn1
- clearance [1]: 1.2 L/h/kg
- IC50 [2]: > 10 µM
- IC50 [3]: > 10 µM
- Tmax [4]: 1 h
- IC50 [5]: > 25 µM
- IC50 (MAP kinase p38 [6]): 0.0017 µM
- IC50 [7]: > 10 µM
- ED50 (Rattus norvegicus): 2 mg/kg
- half-life [8]: 1.1 h
- IC50 [9]: > 30 µM
- AUC [10]: 23.4 µM·h
- IC50 [11]: > 25 µM
- Cmax [12]: 6.9 µM
- Cell permeation (Homo sapiens): Permeable
- Cmax [13]: 10.3 µM
- IC50 [14]: 0.001 µM
- IC50 (MAP kinase p38 [15]): 0.21 µM
- IC50 [16]: > 25 µM
- IC50 [17]: 0.00129 µM
- logP [18]: 3.5
- inhibition [19]: 88%
- bioavailability [20]: 85.6%
- half-life [21]: 1.5 h
- IC50 [22]: > 30 µM
- Tmax [23]: < 1 h
- AUC [24]: 20 µM·h
- IC50 [25]: > 10 µM
- IC50 [26]: > 10 µM
- IC50 (Protein kinase C (PKC)): > 10 µM
